Among the data in ChEMBL document CHEMBL1144710, “epigenetic multiple ligands: mixed histone/protein methyltransferase, acetyltransferase, and class III deacetylase (sirtuin) inhibitors” (J Med Chem, 2008) are IC50, Activity and inhibition values, retold here.

Each structure is given as a SMILES string. Calls of active or inactive are those of the source. Unless noted, no cut-off for these calls is given here.

In assay [1] the target is RmtA (Emericella nidulans, UniProt Q5VLE3). Description: Inhibition of Aspergillus nidulans RmtA. The gist of the method: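 Enzyme was GST-RmtA fusion expressed in E. coli BL21 and glutathione-affinity purified (500 ng), preincubated with compound for 15 min at room temperature. Then 20 µg chicken erythrocyte core histones and 0.55 µCi [3H]AdoMet were added, 30 min at 30 °C. Stopped with 25% TCA, filtered, counted by liquid scintillation.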

The subject of assay [2] is U-937. Put plainly: Inhibition of histone H3K4 methylation in human U937 cells at 50 uM after 24 hrs. The assay is classed as functional, cell-based. The gist of the method: (§1)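 U937 cells treated at 50 µM for 24 h. Histones extracted with Triton buffer, then 0.2 M HCl overnight at 4 °C. 3–10 µg run on 15% SDS-PAGE and immunoblotted with anti-monomethyl-H3K4, monomethyl-H4R3 or dimethyl-H3R17 (1:500, overnight 4 °C), ECL detection. Loading controls: total H4 (H3K4), Ponceau Red (Arg marks).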

Assay [3] deals with T1, Histone-lysine N-methyltransferase SETD7 (Homo sapiens) (UniProt Q8WTS6).
T1 sequence (whole entry): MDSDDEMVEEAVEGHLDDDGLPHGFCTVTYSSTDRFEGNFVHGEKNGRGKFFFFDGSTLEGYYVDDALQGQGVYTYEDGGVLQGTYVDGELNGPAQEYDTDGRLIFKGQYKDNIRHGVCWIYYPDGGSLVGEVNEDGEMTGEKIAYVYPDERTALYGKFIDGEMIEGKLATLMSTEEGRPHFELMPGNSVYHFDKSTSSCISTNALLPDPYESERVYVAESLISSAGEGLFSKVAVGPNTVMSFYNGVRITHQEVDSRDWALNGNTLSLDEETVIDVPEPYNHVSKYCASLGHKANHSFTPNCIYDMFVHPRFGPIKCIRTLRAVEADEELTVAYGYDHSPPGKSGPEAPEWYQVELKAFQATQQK
Description: Inhibition of human recombinant SET7 assessed as histone H3 protein methylation at 100 uM. The gist of the method: (§2)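 Recombinant enzymes (0.2 µg) with substrate (0.5 µg: Npl3p for PRMT1, PABP1 for CARM1, histone H3 for SET7), 0.5 µM [3H]AdoMet and 100 µM compound in PBS pH 7.4 with 3.3% v/v DMSO, 90 min at 30 °C. Products separated by 10% SDS-PAGE, transferred to PVDF, detected by fluorography on film overnight.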

For assay [4], the system named is U-937. Description: Inhibition of histone H4R3 methylation in human U937 cells at 50 uM after 24 hrs. The assay is classed as functional, cell-based. The gist of the method:
as §1

Assay [5] concerns U-937. Put plainly: Inhibition of histone H3R17 methylation in human U937 cells at 50 uM after 24 hrs. Format: functional, cell-based. The gist of the method: as §1
Assay [6] addresses T2, Histone-arginine methyltransferase CARM1 (Homo sapiens) (UniProt Q86X55).
T2 sequence (whole entry): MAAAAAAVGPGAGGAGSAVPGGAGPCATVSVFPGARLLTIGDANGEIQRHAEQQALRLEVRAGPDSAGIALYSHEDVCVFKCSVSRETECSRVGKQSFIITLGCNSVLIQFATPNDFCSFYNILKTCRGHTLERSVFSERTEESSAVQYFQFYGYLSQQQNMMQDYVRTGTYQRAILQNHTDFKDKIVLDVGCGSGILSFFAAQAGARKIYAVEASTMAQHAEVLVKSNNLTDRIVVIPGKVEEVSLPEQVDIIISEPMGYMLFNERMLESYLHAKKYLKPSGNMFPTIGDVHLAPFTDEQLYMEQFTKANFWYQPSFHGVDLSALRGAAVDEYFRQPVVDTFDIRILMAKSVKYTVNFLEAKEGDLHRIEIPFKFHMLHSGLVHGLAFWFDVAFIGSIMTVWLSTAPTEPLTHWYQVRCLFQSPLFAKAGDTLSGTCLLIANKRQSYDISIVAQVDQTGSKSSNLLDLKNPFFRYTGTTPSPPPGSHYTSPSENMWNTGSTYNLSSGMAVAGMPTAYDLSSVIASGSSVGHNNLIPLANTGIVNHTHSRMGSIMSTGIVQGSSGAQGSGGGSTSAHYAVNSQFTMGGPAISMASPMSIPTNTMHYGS
Description: Inhibition of human recombinant CARM1 assessed as poly(A) binding protein 1 methylation at 100 uM. The gist of the method:
as §2

Assay [7] deals with Protein arginine N-methyltransferase 1 (Homo sapiens) (UniProt Q99873). Put plainly: Inhibition of human recombinant PRMT1 assessed as nuclear ribonucleoprotein Npl3p methylation at 100 uM. A digest of the protocol: as §2
The target in assay [8] is T3, NAD-dependent protein deacetylase sirtuin-1 (Homo sapiens) (UniProt Q96EB6).
T3 sequence (whole entry): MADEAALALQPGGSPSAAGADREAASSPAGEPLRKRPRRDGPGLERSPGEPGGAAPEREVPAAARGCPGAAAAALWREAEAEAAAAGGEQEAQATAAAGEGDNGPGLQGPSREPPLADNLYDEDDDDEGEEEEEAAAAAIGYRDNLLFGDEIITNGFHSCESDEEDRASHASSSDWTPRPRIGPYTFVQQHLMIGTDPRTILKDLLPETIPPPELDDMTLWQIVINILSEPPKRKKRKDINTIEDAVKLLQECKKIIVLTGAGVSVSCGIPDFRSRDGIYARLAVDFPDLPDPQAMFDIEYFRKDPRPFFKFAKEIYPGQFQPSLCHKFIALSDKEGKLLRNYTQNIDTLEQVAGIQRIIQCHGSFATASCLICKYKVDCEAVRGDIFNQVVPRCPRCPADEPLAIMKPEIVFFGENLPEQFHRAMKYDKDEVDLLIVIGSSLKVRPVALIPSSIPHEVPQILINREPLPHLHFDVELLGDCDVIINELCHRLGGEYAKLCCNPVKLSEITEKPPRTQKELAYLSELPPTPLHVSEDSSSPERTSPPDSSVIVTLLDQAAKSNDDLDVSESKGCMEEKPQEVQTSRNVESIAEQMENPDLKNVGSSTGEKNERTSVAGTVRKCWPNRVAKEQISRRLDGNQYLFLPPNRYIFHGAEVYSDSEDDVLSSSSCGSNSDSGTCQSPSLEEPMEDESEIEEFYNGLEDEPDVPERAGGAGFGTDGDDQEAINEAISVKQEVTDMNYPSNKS
Description: Inhibition of human SIRT1 at 25 uM. The gist of the method:
(§3)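 Fluorescent two-stage assay. SIRT1 (1 U/well) or SIRT2 (5 U/well) with Fluor de Lys-SIRT1/2 substrate, NAD+ and compound at 25 µM, 37 °C for 2 h. Developer II containing nicotinamide then stopped the reaction and generated signal, read at ex 360/em 460 nm.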

For assay [9], the target named is T4, NAD-dependent protein deacetylase sirtuin-2 (Homo sapiens) (UniProt Q8IXJ6).
T4 sequence (whole entry): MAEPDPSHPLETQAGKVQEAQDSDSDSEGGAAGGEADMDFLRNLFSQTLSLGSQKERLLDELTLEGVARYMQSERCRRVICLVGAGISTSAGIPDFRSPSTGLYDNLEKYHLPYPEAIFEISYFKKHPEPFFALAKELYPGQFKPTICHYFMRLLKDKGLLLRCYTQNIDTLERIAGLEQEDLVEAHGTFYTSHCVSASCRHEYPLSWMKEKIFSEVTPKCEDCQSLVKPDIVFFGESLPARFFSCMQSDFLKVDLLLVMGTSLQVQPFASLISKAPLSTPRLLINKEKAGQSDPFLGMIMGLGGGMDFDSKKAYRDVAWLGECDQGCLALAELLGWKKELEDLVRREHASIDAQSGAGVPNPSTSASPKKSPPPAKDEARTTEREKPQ
Put plainly: Inhibition of human SIRT2 at 25 uM. A digest of the protocol: as §3

Assay [10] deals with U-937. Put plainly: Inhibition of human p300/CBP in U937 cells at 50 uM assessed as histone H3 acetylation. The assay is classed as cell-based. A digest of the protocol:
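Source was U937 nuclear extract (10 µg per assay) as p300/CBP HAT, with histone H3 substrate and compound at 50 µM or DMSO control for 90 min. Acetyl-H3 detected by indirect ELISA, quantified against acetylated H3 peptide standard curves, […].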

Assay [11] concerns the target Protein arginine N-methyltransferase 1 (Homo sapiens) (UniProt Q99873). Put plainly: Inhibition of human recombinant PRMT1 assessed as histone H4 methylation at 50 uM.

Chain of RmtA (Q5VLE3 whole entry, the tested form may be a part): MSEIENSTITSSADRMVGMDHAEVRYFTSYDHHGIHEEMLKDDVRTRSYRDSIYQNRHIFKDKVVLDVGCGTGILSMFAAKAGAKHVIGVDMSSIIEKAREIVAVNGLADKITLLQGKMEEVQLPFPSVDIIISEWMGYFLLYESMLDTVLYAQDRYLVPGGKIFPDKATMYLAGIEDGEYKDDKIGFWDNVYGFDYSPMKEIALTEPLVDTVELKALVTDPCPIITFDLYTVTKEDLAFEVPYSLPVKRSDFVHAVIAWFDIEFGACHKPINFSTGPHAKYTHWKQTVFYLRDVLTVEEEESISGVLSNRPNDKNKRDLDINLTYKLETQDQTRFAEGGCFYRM
Chain of Protein arginine N-methyltransferase 1 (Homo sapiens) (Q99873 whole entry, looked up): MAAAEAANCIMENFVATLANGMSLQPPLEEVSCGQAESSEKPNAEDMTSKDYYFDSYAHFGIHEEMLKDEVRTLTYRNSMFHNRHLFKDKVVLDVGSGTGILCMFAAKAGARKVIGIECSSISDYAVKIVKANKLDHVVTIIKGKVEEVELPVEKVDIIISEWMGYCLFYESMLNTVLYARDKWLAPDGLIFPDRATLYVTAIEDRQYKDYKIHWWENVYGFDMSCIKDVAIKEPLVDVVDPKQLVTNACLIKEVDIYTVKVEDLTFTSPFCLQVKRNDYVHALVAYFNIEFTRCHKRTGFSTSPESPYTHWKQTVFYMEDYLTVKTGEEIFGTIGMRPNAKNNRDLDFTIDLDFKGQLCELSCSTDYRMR

What is called IC50 is the concentration that gives 50% inhibition. A lower IC50 goes with higher potency. Consider `O=C1/C(=C/c2ccc(O)c(Br)c2)COC/C1=C\c1ccc(O)c(Br)c1`, for which, in assay [1], half-maximal inhibition (IC50) was put at 132 µM. In addition, the outcome in assay [2], in assay [4], in [5] and in assay [6] was Active. Besides, the outcome in assay [3] and in [7] was inactive.

`O=C(/C=C/c1c(Br)cc(O)cc1Br)/C=C/c1c(Br)cc(O)cc1Br` registered an IC50 in assay [1] of 215 µM. Besides, the outcome in assay [2], in assay [4], in [5] and in [7] was Active. Further, in [3], the outcome was inactive.

The term inhibition denotes the drop in the measured response relative to a control, in per cent. `O=C(/C=C/c1cc(Br)c(O)c(Br)c1)c1cc(Br)c(O)c(Br)c1`: the 50% inhibitory concentration (IC50) in [1] came out at 29 µM. Besides, the inhibition in assay [8] is 35%; in assay [9], 37%; in assay [10] it was 16%; in assay [11] it was 61%. Besides, the result in assay [2], in assay [4] and in assay [5] was Active. Moreover, the outcome in assay [6] and in assay [7] was inactive.

With `O=C(/C=C/c1ccc(O)c(Br)c1)c1ccc(C(=O)/C=C/c2ccc(O)c(Br)c2)cc1`, the IC50 in assay [1] was 47 µM. In addition, the outcome in [3] and in assay [7] was inactive. Besides, the outcome in assay [4], in assay [5] and in assay [6] was Active.

On to `O=C(Nc1ccc(NC(=O)c2cc(Br)c(O)c(Br)c2)cc1)c1cc(Br)c(O)c(Br)c1`, for which half-maximal inhibition in [1] (IC50) was put at 122 µM. For the same molecule, the outcome in assay [3], in [4], in [5], in [6] and in [7] was Active.

In turn, `O=C(/C=C/c1ccc(O)c(Br)c1)CC(=O)/C=C/c1ccc(O)c(Br)c1` displayed a half-inhibitory concentration (IC50) in assay [1] of 109 µM. The outcome in assay [3] and in [7] was inactive. Further, the result in [4], in [5] and in assay [6] was Active.

The molecule `O=C(/C=C/c1c(O)cc(Br)cc1Br)/C=C/c1c(O)cc(Br)cc1Br` showed a half-inhibitory concentration (IC50) in assay [1] of 238 µM. Also, the outcome in assay [2], in assay [4], in assay [5] and in [7] was Active. For the same molecule, the result in assay [3] was inactive.

`O=C1/C(=C/c2ccc(O)c(Br)c2)CCC/C1=C\c1ccc(O)c(Br)c1` registered an IC50 in assay [1] of 90 µM. Besides, the result in assay [2], in [4], in assay [5] and in assay [6] was Active. The outcome in assay [3] and in assay [7] was inactive.

With `O=C(/C=C/c1ccc(O)cc1Br)/C=C/c1ccc(O)cc1Br`, the IC50 in [1] was determined as 114 µM. Besides, the outcome in assay [2], in assay [4] and in assay [5] was Active.

For `O=C(/C=C/c1ccc(O)c(Br)c1)c1cccc(C(=O)/C=C/c2ccc(O)c(Br)c2)c1`, the half-maximal inhibitory concentration (IC50) in [1] turned out to be 59 µM. Further, the result in [2], in assay [4], in assay [5] and in assay [6] was Active. In addition, the outcome in assay [3] and in [7] was inactive.

In assay [1], `CN1C/C(=C\c2ccc(O)c(Br)c2)C(=O)/C(=C/c2cc(Br)c(O)c(Br)c2)C1` gave an IC50 of 123 µM. The result in assay [2], in assay [4] and in [5] was Active.

Regarding `O=C(/C=C/c1ccc(O)c(Br)c1)/C=C/c1ccc(O)c(Br)c1`, in assay [1], the IC50 came to 162 µM. The result in assay [8], in assay [9], in [10], in assay [2], in [4] and in [5] was inactive. In assay [11], the result was inactive. Also, the outcome in assay [6] and in assay [7] was Active.

`O=C(/C=C/c1ccc(O)c(Br)c1)c1ccccc1`: it took 190 µM to reach half-maximal inhibition in assay [1] (IC50). Further, the result in assay [2], in [4] and in assay [5] was Active.

On to `O=C1/C(=C/c2ccc(O)c(Br)c2)Cc2ccccc2/C1=C\c1ccc(O)c(Br)c1`, for which half-maximal inhibition in assay [1] (IC50) was put at 92 µM. Besides, the outcome in [2], in assay [4], in assay [5] and in [6] was Active. The result in assay [3] and in assay [7] was inactive.
